# Active and inactive are the calls of the source. The calls are words filed in the database; no cut-off is given here.
# Legend:
# [1] = tested on: Salmonella typhimurium; test: Antibacterial activity against Salmonella Typhimurium at 100 ug/ml after 16 to 20 hrs by broth microdilution method; type: functional, organism-based; conditions: Salmonella enterica subsp. enterica serovar Typhimurium
# [2] = tested on: Proteus vulgaris; test: Antibacterial activity against Proteus vulgaris at 100 ug/ml after 16 to 20 hrs by broth microdilution method; type: functional, organism-based
# [3] = tested on: Enterococcus faecalis; test: Antibacterial activity against Enterococcus faecalis at 100 ug/ml after 16 to 20 hrs by broth microdilution method; type: functional, organism-based
# [4] = tested on: Streptococcus pneumoniae; test: Antibacterial activity against Streptococcus pneumoniae at 100 ug/ml after 16 to 20 hrs by broth microdilution method; type: functional, organism-based
# [5] = tested on: Mycobacterium tuberculosis; test: Antitubercular activity against Mycobacterium tuberculosis H37Ra at 100 ug/ml after 6 days by microplate alamar blue assay; type: functional; conditions: 144 h
# In short: (§1)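 MABA run in 7H9GC medium, with drug diluted from DMSO stocks made at 100× the highest final concentration. Final levels were 100, 50, 10, 5, 2.5 and 1 μg/mL in triplicate, and the experiment was done three times. Inoculum was 2.5 × 10⁵ CFU/mL final. Alamar Blue plus Tween-80 was added once bacteria-only control wells turned pink, from day 6 on, and plates were read visually and by fluorescence after 24 h. Visual MIC is the lowest concentration preventing the blue-to-pink change. Mean percent inhibition was taken relative to bacteria-only and medium-only wells.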
# [6] = tested on: Pseudomonas aeruginosa; test: Antibacterial activity against Pseudomonas aeruginosa at 100 ug/ml after 16 to 20 hrs by broth microdilution method; type: functional, organism-based
# [7] = tested on: Bacillus subtilis; test: Antibacterial activity against Bacillus subtilis at 100 ug/ml after 16 to 20 hrs by broth microdilution method; type: functional, organism-based
# [8] = tested on: Listeria monocytogenes; test: Antibacterial activity against Listeria monocytogenes at 100 ug/ml after 16 to 20 hrs by broth microdilution method; type: functional, organism-based
# [9] = tested on: Escherichia coli; test: Antibacterial activity against Escherichia coli at 100 ug/ml after 16 to 20 hrs by broth microdilution method; type: functional, organism-based
# [10] = tested on: Mycobacterium tuberculosis; test: Antitubercular activity against Mycobacterium tuberculosis H37Ra at 10 ug/ml after 6 days by microplate alamar blue assay; type: functional; conditions: 144 h; in short: as §1
# [11] = tested on: Staphylococcus aureus; test: Antibacterial activity against Staphylococcus aureus at 100 ug/ml after 16 to 20 hrs by broth microdilution method; type: functional, organism-based
# [12] = tested on: Mycobacterium tuberculosis; test: Antitubercular activity against Mycobacterium tuberculosis H37Ra after 6 days by microplate alamar blue assay; type: functional; conditions: 144 h; in short: as §1
# [13] = tested on: Staphylococcus epidermidis; test: Antibacterial activity against Staphylococcus epidermidis at 100 ug/ml after 16 to 20 hrs by broth microdilution method; type: functional, organism-based
# [14] = tested on: Streptococcus pyogenes; test: Antibacterial activity against Streptococcus pyogenes at 100 ug/ml after 16 to 20 hrs by broth microdilution method; type: functional, organism-based
# [15] = tested on: Mycobacterium tuberculosis; test: Antitubercular activity against Mycobacterium tuberculosis H37Ra at 1 ug/ml after 6 days by microplate alamar blue assay; type: functional; conditions: 144 h; in short: as §1
# [16] = tested on: Mycobacterium tuberculosis; test: Antitubercular activity against Mycobacterium tuberculosis H37Ra infected in BALB/c mouse assessed as reduction of CFU counts in spleen at 50 mg/kg, ip administered 5 days after infection for 25 days measured after 3 days last dose; type: functional, organism-based; parameters: dose 50 mg/kg
# In short: (§2)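 Female BALB/c mice, 5–6 weeks old, were infected iv via the tail vein with about 2.5 × 10⁵ CFU of H37Ra in PBS, 5 per group. From day 5, drug was given ip at 50 mg/kg, 5 days/week, for 25 treatment days, in 10% DMSO–saline or poly(ethylene glycol) methyl ether. Controls received diluent only. Three days after the last dose, lung, liver and spleen homogenates were plated on 7H11 agar at 37 °C for up to 4 weeks. Colony counts were done blinded.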
# [17] = tested on: Mycobacterium tuberculosis; test: Antitubercular activity against Mycobacterium tuberculosis H37Ra at 5 ug/ml after 6 days by microplate alamar blue assay; type: functional; conditions: 144 h; in short: as §1
# [18] = tested on: Mycobacterium tuberculosis; test: Antitubercular activity against Mycobacterium tuberculosis H37Ra infected in BALB/c mouse assessed as reduction of CFU counts in lungs at 50 mg/kg, ip administered 5 days after infection for 25 days measured after 3 days last dose; type: functional, organism-based; parameters: dose 50 mg/kg; in short: as §2
# [19] = tested on: Mycobacterium tuberculosis; test: Antitubercular activity against Mycobacterium tuberculosis H37Ra infected in BALB/c mouse assessed as reduction of CFU counts in liver at 50 mg/kg, ip administered 5 days after infection for 25 days measured after 3 days last dose; type: functional, organism-based; parameters: dose 50 mg/kg; in short: as §2
# [20] = tested on: Mycobacterium tuberculosis; test: Antitubercular activity against Mycobacterium tuberculosis H37Ra at 50 ug/ml after 6 days by microplate alamar blue assay; type: functional; conditions: 144 h; in short: as §1
# [21] = Cytotoxicity against human HuH7 cells assessed as cell viability after 2 days by XTT assay; type: cell-based, Huh-7; conditions: HuH7 cells
# In short: (§3)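 Huh-7 cells seeded at 1 × 10⁵ cells/well and left to attach 6-8 h. Medium then replaced with compound at 200, 100, 50, 10 or 1 μg/mL, with a DMSO control, and incubated 2 days at 37 °C. Viability by XTT, absorbance read at 450-500 nm.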
# [22] = Cytotoxicity against human HuH7 cells assessed as cell viability at 200 ug/ml after 2 days by XTT assay; type: cell-based; conditions: huh-7, 48 h; in short: as §3
# [23] = Cytotoxicity against human HuH7 cells assessed as cell viability at > 200 ug/ml after 2 days by [3H]thymidine incorporation assay; type: cell-based; conditions: huh-7, 48 h
# [24] = tested on: Mycobacterium tuberculosis; test: Antitubercular activity against Mycobacterium tuberculosis H37Ra at 2.5 to 5 ug/ml after 6 days by microplate alamar blue assay; type: functional; in short: as §1
# [25] = tested on: Mus musculus; test: Toxicity in Mycobacterium tuberculosis H37Ra infected in BALB/c mouse assessed as adverse effect at 50 mg/kg, ip administered 5 days after infection for 25 days; type: organism-based; parameters: dose 50 mg/kg, route intraperitoneal; conditions: in vivo
# In short: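 BALB/c mice infected with H37Ra were given 50 mg/kg ip in 10% DMSO–saline from day 5 post-infection, 5 days/week, over 25 treatment days. They were monitored for weight loss and behavioural changes and examined by gross necropsy after euthanasia.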
Structure (SMILES),Activity [1],Activity [2],Activity [3],Activity [4],inhibition at 100 µg/mL [5],Activity [6],Activity [7],Activity [8],Activity [9],inhibition at 10 µg/mL [10],Activity [11],MIC50 [12],Activity [13],Activity [14],inhibition at 1 µg/mL [15],inhibition at 5 µg/mL [17],inhibition at 50 µg/mL [20],CC50 at 48 h [21],Activity [22],Activity [23],other results
CCCc1cc2c[nH]c(=O)nc2o1,inactive,inactive,inactive,inactive,50%,inactive,inactive,inactive,inactive,0%,inactive,100 µg/mL,inactive,inactive,–,–,–,–,–,–,–
NNC(=O)c1ccncc1 [ISONIAZID],–,–,–,–,–,–,–,–,–,–,–,< 1 µg/mL,–,–,100%,–,–,–,–,–,–
N[C@@H]1CONC1=O [CYCLOSERINE],–,–,–,–,–,–,–,–,–,67%,–,5 µg/mL,–,–,–,50%,–,–,–,–,Activity [16]: Active; Activity [18]: Active; Activity [19]: Active
CCCc1ccc(C#Cc2c[nH]c(=O)[nH]c2=O)cc1,inactive,inactive,inactive,inactive,90%,inactive,inactive,inactive,inactive,55%,inactive,< 10 µg/mL,inactive,inactive,–,0%,55%,> 100 µg/mL,Non-toxic,Non-toxic,–
O=c1[nH]c(=O)n([C@H]2C[C@H](O)[C@@H](CO)O2)cc1C#Cc1ccccn1,inactive,inactive,inactive,inactive,90%,inactive,inactive,inactive,inactive,68%,inactive,2.5 µg/mL,inactive,inactive,–,–,78%,–,Non-toxic,Non-toxic,inhibition (INH) [24]: 50%
O=c1[nH]cc(C#Cc2ccccc2)c(=O)[nH]1,inactive,inactive,inactive,inactive,90%,inactive,inactive,inactive,inactive,40%,inactive,> 10 µg/mL,inactive,inactive,–,–,90%,> 100 µg/mL,Non-toxic,Non-toxic,–
CO[C@H]1/C=C/O[C@@]2(C)Oc3c(C)c(O)c4c(O)c(c(/C=N/N5CCN(C)CC5)c(O)c4c3C2=O)NC(=O)/C(C)=C\C=C\[C@H](C)[C@H](O)[C@@H](C)[C@@H](O)[C@@H](C)[C@H](OC(C)=O)[C@@H]1C [RIFAMPIN],–,–,–,–,–,–,–,–,–,–,–,< 1 µg/mL,–,–,100%,–,–,–,–,–,–
CCCCCc1ccc(C#Cc2c[nH]c(=O)[nH]c2=O)cc1,inactive,inactive,inactive,inactive,90%,inactive,inactive,inactive,inactive,50%,inactive,10 µg/mL,inactive,inactive,–,0%,50%,> 100 µg/mL,Non-toxic,Non-toxic,–
O=c1[nH]cc(C#Cc2ccccn2)c(=O)[nH]1,inactive,inactive,inactive,inactive,90%,inactive,inactive,inactive,inactive,60%,inactive,5 µg/mL,inactive,inactive,–,50%,70%,> 100 µg/mL,Non-toxic,Non-toxic,Activity [16]: Active; Activity [25]: Non-toxic; Activity [18]: Active; Activity [19]: Active
C(C#Cc1ccccn1)#Cc1ccccn1,inactive,inactive,inactive,inactive,100%,inactive,inactive,inactive,inactive,100%,inactive,< 1 µg/mL,inactive,inactive,80%,–,100%,–,Non-toxic,Non-toxic,–
